Results as given in ChEMBL document CHEMBL4765423, “Antikinetoplastid SAR study in 3-nitroimidazopyridine series: Identification of a novel non-genotoxic and potent anti-T. b. brucei hit-compound with improved pharmacokinetic properties” (Eur J Med Chem, 2020).
Converted amounts (≈) assume the structure as drawn.

What was measured:
[1] = Microsomal stability in CD-1 mouse liver microsomes assessed as half life in presence of NADP measured up to 40 mins by LC-MS analysis; format: ADME, Microsome
Summary of the method: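 Compound was incubated in duplicate with female CD-1 mouse microsomes at 37 °C in 50 mM phosphate, pH 7.4. An NADP-regenerating system was present (MgCl₂ 5 mM, NADP 1 mM, G6PDH 0.4 U/mL, G6P 5 mM).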

[2] = Half life in Swiss mouse at 100 mg/kg, po by LC-MS/MS analysis; format: ADME, organism-based; conditions: in vivo
Summary of the method: (§1)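 Mice were given oral doses of 100 mg/kg. Plasma Cmax, Tmax, half-life, AUC0-inf and clearance were derived from this.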

[3] = AUC (0 to infinity) in Swiss mouse at 100 mg/kg, po by LC-MS/MS analysis; format: ADME, organism-based; set-up: time infinity, route oral, dose 100 mg/kg; conditions: in vivo; summary of the method: as §1
[4] = Toxicity in Swiss mouse assessed as lesions on brain at 100 mg/kg, po administered once daily for 5 days; format: organism-based; conditions: in vivo, 120 h, time 5 day
Summary of the method: (§2)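 Four mice received compound at 100 mg/kg by oral gavage once daily for 5 days, followed by a follow-up period.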

[5] = Toxicity in Swiss mouse assessed as lesions on kidney at 100 mg/kg, po administered once daily for 5 days; format: organism-based; conditions: in vivo, 120 h, time 5 day; summary of the method: as §2
Leishmania infantum = assay: Antileishmanial activity against Leishmania infantum MHOM/MA/67/ITMAP-263 axenic amastigotes assessed as inhibition of parasitic metabolic activity incubated for 48 hrs by steady Glow reagent based luminescence assay; format: functional, organism-based; conditions: MHOM/MA/67/ITMAP-263, 48 h
Summary of the method: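 Luciferase-expressing promastigotes were acidified (pH 5.4, 24 h, 24 °C) and then held 24 h at 37 °C to give axenic amastigotes. These were used at 2×10⁶/mL with compound (DMSO <0.5%), in duplicate, for 48 h at 37 °C. Luciferase luminescence was read. EC50 came from non-linear regression, as the mean of three independent experiments.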

[6] = Selectivity index, ratio of CC50 for human HepG2 cells to EC50 for Trypanosoma brucei brucei trypomastigotes AnTat 1.9; format: toxicity; conditions: read-out: Ratio CC50/EC50
[7] = test system: Trypanosoma brucei brucei; assay: Selectivity index, ratio of EC50 for antitrypanosomal activity against blood stream form of wild type Trypanosoma brucei brucei S427 trypomastigotes to EC50 for antitrypanosomal activity against blood stream form of Trypanosoma brucei brucei S427 trypomastigotes overexpressing NTR1; format: functional
[8] = Selectivity index, ratio of CC50 for human HepG2 cells to EC50 for antileishmanial activity against Leishmania donovani MHOM/IN/00/DEVI promastigotes; format: toxicity; conditions: read-out: Ratio CC50/EC50
[9] = Permeability of the compound in pH 7.4 Prisma HT buffer at 100 uM incubated for 4 hrs by PAMPA-BBB assay method
[10] = Tmax in Swiss mouse at 100 mg/kg, po by LC-MS/MS analysis; format: ADME, organism-based; conditions: in vivo; summary of the method: as §1
[11] = Toxicity in orally dosed Swiss mouse administered once daily for 5 days; format: organism-based; conditions: in vivo, po, time 5 day; summary of the method: as §2
HepG2 = assay: Genotoxicity in human HepG2 cells assessed as induction of DNA damage at 5 to 20 uM incubated for 2 to 72 hrs by alkaline comet assay; format: toxicity, cell-based; conditions: hepg2, 20 µM, dose lower 5 µM, time lower 2 hrs, dose upper 20 µM, time upper 72 hrs
Summary of the method: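 HepG2 cells were exposed to 5, 10 and 20 µM compound for 2, 24 or 72 h. Methyl methanesulfonate was the positive control, and read-out was % DNA in tail.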

[12] = Thermodynamic solubility of the compound in phosphate buffer at pH 7.4 incubated for 24 hrs under shaking condition by shake flask method; format: physicochemical; conditions: read-out: Therm_solubility
Summary of the method: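 The miniaturized shake-flask method used 20 mM DMSO stock diluted into phosphate buffer at pH 7.4 (n = 4). Tubes were shaken 24 h at room temperature and centrifuged. Supernatant was mixed 1:1 with acetonitrile and quantified by UV, with calibration at 370 nm.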

[13] = Electrochemical behavior of the compound assessed as redox potential corrected toward normal hydrogen electrode by cyclic voltammetry
[14] = test system: Trypanosoma brucei brucei; assay: Antitrypanosomal activity against blood stream form of wild type Trypanosoma brucei brucei S427 trypomastigotes assessed as inhibition of parasite growth; format: functional, organism-based
Summary of the method: (§3)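 Bloodstream-form single marker S427 (T7RPOL TETR NEO) grown at 37 °C in HMI9-T with 2.5 µg/mL G418. The NTR1-overexpressing line is additionally kept in 2.5 µg/mL phleomycin and induced with 1 µg/mL tetracycline 48 h before testing.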

[15] = test system: Trypanosoma brucei brucei; assay: Antitrypanosomal activity against blood stream form of Trypanosoma brucei brucei S427 trypomastigotes overexpressing NTR1 assessed as inhibition of parasite growth; format: functional, organism-based; summary of the method: as §3
[16] = Toxicity in Swiss mouse assessed as lesions on lung at 100 mg/kg, po administered once daily for 5 days; format: organism-based; conditions: in vivo, 120 h, time 5 day; summary of the method: as §2
[17] = Toxicity in Swiss mouse assessed as lesions on heart at 100 mg/kg, po administered once daily for 5 days; format: organism-based; conditions: in vivo, 120 h, time 5 day; summary of the method: as §2
[18] = Cytotoxicity against human HepG2 cells assessed as reduction in cell viability after 72 hrs by MTT assay; format: cell-based
Summary of the method: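 MTT was applied at 0.5 mg/mL for 2 h, formazan was dissolved in DMSO, and absorbance read at 570 nm with a 630 nm reference. Doxorubicin was the positive control. CC50 was taken from the dose-response curve, as the mean of three experiments.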

[19] = Aqueous solubility of compound; format: physicochemical; conditions: buffer
[20] = test system: Trypanosoma brucei brucei; assay: Antitrypanosomal activity against bloodstream form Trypanosoma brucei brucei AnTat 1.9 trypomastigotes assessed as reduction in parasite viability incubated for 69 hrs by Alamar Blue dye based assay; format: functional, organism-based; conditions: AnTat 1.9, 69 h
Summary of the method: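 BSF parasites were cultured in MEM/Baltz medium with 20% heat-inactivated horse serum, mercaptoethanol, L-cysteine and bathocuproine, at 37 °C and 5% CO₂. Cells were seeded at 2000 parasites/100 µL with compound from DMSO, in duplicate, for 69 h. Alamar Blue was added for 5 h and fluorescence read (ex 530/em 590 nm). EC50 came from non-linear regression over three independent experiments.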

[21] = test system: Trypanosoma brucei brucei; assay: Potency index, ratio of nifurtimox EC50 to compound EC50 for antitrypanosomal activity against blood stream form of wild type Trypanosoma brucei brucei S427 trypomastigotes; format: functional
[22] = Clearance in Swiss mouse at 100 mg/kg, po by LC-MS/MS analysis; format: ADME, organism-based; conditions: in vivo; summary of the method: as §1
[23] = Selectivity index, ratio of CC50 for human HepG2 cells to EC50 for antileishmanial activity against Leishmania infantum MHOM/MA/67/ITMAP-263 axenic amastigotes; format: toxicity; conditions: read-out: Ratio CC50/EC50
CHO-K1 = assay: Genotoxicity in CHOK1 cells assessed as increase in micronucleated cells at 0.01 to 0.5 mM in presence or absence of S9 fraction measured after 3 hrs by Giemsa staining based micronucleus assay; format: toxicity, cell-based, Cricetulus griseus; conditions: chinese hamster, cho-k1, 3 h, 500 µM, dose 0.01-0.5 mM
Summary of the method: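 CHO-K1 cells in McCoy's 5A were exposed 3 h to 0.01–0.5 mM compound, with or without 10% S9 mix, in duplicate. Cells then received cytochalasin B (3 µg/mL) for 21 h and were methanol-fixed and Giemsa-stained. Micronuclei were scored in 1000 binucleated cells per well, and CBPI and cytostasis were also determined. A χ² test was run against the negative control.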

[24] = Toxicity in Swiss mouse assessed as lesions on liver at 100 mg/kg, po administered once daily for 5 days; format: organism-based; conditions: in vivo, 120 h, time 5 day; summary of the method: as §2
[25] = Cmax in Swiss mouse at 100 mg/kg, po by LC-MS/MS analysis; format: ADME, organism-based; set-up: route oral, dose 100 mg/kg; conditions: in vivo; summary of the method: as §1
Leishmania donovani = assay: Antileishmanial activity against Leishmania donovani MHOM/IN/00/DEVI promastigotes assessed as inhibition of parasitic metabolic activity measured after 72 hrs by MTT assay; format: functional, organism-based
Summary of the method: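 Log-phase promastigotes at 10⁶/mL were grown in Schneider's medium with 20% FCS at 27 °C. Compound was added from DMSO stock (final <0.5% v/v), in duplicate, for 72 h. Metabolic activity was read by MTT (4 h, 27 °C) and absorbance at 570 nm. EC50 came from non-linear dose-response regression, as the mean of ≥3 independent experiments.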

Albumin = Albumin (Homo sapiens, UniProt P02768); assay: Binding affinity to human albumin incubated for 4 hrs by LC-MS analysis; format: ADME; conditions: read-out: PB (converted)
Albumin, sequence (P02768 whole entry): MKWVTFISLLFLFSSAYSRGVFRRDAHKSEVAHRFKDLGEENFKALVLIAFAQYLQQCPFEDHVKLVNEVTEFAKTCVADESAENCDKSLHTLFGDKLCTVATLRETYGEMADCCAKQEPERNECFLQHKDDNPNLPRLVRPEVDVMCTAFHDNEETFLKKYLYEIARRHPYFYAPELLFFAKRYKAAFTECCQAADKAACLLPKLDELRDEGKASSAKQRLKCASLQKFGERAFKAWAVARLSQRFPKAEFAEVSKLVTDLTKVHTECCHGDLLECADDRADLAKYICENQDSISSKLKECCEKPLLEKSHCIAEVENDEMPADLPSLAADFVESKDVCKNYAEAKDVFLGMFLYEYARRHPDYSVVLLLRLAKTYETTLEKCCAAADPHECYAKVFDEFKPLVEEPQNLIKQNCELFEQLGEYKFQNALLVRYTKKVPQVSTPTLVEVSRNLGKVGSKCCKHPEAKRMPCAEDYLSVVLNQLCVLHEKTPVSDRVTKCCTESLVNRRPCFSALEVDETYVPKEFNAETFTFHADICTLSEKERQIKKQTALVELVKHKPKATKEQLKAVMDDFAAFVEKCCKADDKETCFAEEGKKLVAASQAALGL

## CS(=O)(=O)Cc1nc2c(Br)cc(Cl)cn2c1[N+](=O)[O-]
[1]
  half-life: > 0.667 h
[2]
  half-life: 7.7 h
[3]
  AUC(0-inf): 7060 ng·h/mL
[4]
  Activity: Non-Toxic
[5]
  Activity: Non-Toxic
Leishmania infantum
  EC50: > 25000 nM
[6]
  selectivity ratio: 2650
[7]
  Ratio EC50: 4
[8]
  selectivity ratio: 7.9
[9]
  Papp at 4 h, 100 µM: 8.42 ×10⁻⁶ cm/s
[10]
  Tmax: 5 h
[11]
  NOAEL at 120 h: 100 mg/kg/day
HepG2
  Activity: Non-Toxic
[12]
  solubility thermodynamic at 24 h: 25.8 µM (≈ 9.51 µg/mL)
[13]
  Activity: -0.6 V
[14]
  EC50: 65 nM
[15]
  EC50: 16 nM
[16]
  Activity: Non-Toxic
[17]
  Activity: Non-Toxic
[18]
  CC50 at 72 h: 45000 nM
[19]
  solubility: Soluble
[20]
  EC50: 17 nM
[21]
  Ratio EC50: 30
[22]
  CL/F: 0.0085 mL/min
[23]
  selectivity ratio: < 1.8
CHO-K1
  Activity: Non-Toxic
[24]
  Activity: Non-Toxic
[25]
  Cmax: 741 ng/mL
Leishmania donovani
  EC50: 5700 nM
Albumin
  fraction unbound at 4 h: 0.231
